Bioassay records as filed in PubChem.
A selection: hits, their analogues and other compounds. The true share with any hit is near 2.3%.
DNMT1 block – DNMT1 (human) enzyme inhibition | P26358 | DNMT1 molecular beacon, Hinp1I cleavage, fluorescence | inhibition (reported as % activation of signal), % at 10 µM | 0.83% of 360,000 active | AID 588458; in the data active = inhibition above about 50%
Rpn11 block – inhibitors of human proteasome Rpn11. O00487. inhibition, % at 20 µM. human 26S proteasome, Ub4-pepOG fluorescence polarization; 20S core pre-blocked with epoxomicin. 0.59% of 360,000 active;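 active = inhibition at 20 µM, scaled to each plate's controls, above about 33%, limit read from the data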
Scp-1 inhibitor – Scp-1 (human) phosphatase inhibition | inhibition, % at 20 µM | Q9GZU7 | 0.88% of 340,000 active | Recombinant Scp1, phosphopeptide, malachite green phosphate absorbance;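 active = inhibition above about 50% at 20 µM, limit read from the data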;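 also: plate controls were DMSO wells with enzyme for no effect and wells lacking enzyme for full effect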
Target sequence (Q9GZU7 76-261 limits assumed): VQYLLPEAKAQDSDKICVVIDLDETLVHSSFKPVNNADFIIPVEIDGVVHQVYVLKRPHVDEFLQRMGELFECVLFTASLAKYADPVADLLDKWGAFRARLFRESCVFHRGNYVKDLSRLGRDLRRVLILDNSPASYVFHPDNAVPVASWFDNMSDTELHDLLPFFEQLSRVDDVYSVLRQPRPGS
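System: truncated SCP-1 phosphatase (76-261aa); medium: Tris acetate buffer pH 5.5 with MgCl2 and Tween-20; incubation: 45 min room-temperature reaction, 5 min colour, 30 min stabiliser; compound: single 20 µM dose, 1% DMSO; reagent: Phosphorylated 17-residue peptide substrate; read-out: % inhibition at 20 µM; technique: colorimetric free-phosphate detection, absorbance 630 nm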
STEP block – blocks human striatal-enriched tyrosine phosphatase; 0.25% of 360,000 active; P54829; recombinant STEP, OMFP fluorogenic substrate, fluorescence; inhibition, % at 20 µM;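 active = inhibition at 20 µM, scaled per plate between control wells, above about 37%, limit read from the data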;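 also: 0% = DMSO with enzyme and substrate and 100% = substrate only without enzyme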
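Assay system: isolated STEP enzyme / Timing: 20 min at room temperature, dark / Doses: 20 µM, 1% DMSO / Technique: fluorescence intensity, excitation 480 nm, emission 540 nm / Reagent: fluorogenic phosphatase substrate OMFP at 25 µM final / Measure: percent inhibition scaled to no-enzyme and uninhibited-enzyme controls, plate-pattern corrected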
LMPTP block – LMPTP (human) inhibition; 0.22% of 360,000 active; inhibition, % at 20 µM; P24666; recombinant LMPTP-A, OMFP fluorogenic substrate, fluorescence intensity;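 active = compounds that cut the enzyme signal by at least half of the control window in the single-dose screen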;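 also: plate controls were DMSO wells with enzyme plus substrate for no effect and substrate without enzyme for full effect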
Target sequence (P24666 whole entry, looked up): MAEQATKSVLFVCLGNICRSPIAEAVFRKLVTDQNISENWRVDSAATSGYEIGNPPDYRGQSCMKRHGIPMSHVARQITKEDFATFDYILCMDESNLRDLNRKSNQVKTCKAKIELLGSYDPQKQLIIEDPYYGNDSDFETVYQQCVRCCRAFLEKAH
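Assay system: LMPTP-A, protein tyrosine phosphatase of low molecular weight / Medium: pH 6.0 Bis-Tris buffer with DTT and Triton X-100 / Schedule: 50 min enzyme reaction at room temperature, protected from light / Measured by: endpoint fluorescence intensity from OMFP dephosphorylation / Read-out basis: % inhibition relative to no-enzyme and uninhibited control wells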
SUMO1-SIM PPI – alters human SUMO1 binding to SIM partners; inhibition, % at 20 µM; SUMO1 binding to a labelled peptide, TR-FRET, 1 h; 0.33% of 360,000 active; P63165; in the data active = inhibition above about 37%
Target sequence (P63165 whole entry, looked up): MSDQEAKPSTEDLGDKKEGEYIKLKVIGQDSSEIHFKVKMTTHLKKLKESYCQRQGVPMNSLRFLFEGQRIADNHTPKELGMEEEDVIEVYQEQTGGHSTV
Scp1 confirm – Scp-1 (human) inhibition, single-dose confirmed. inhibition, % at 20 µM. AID 540281. shares compounds with Scp-1 inhibitor. recombinant SCP-1 catalytic domain, phosphate release, malachite green absorbance. 61% of 2,500 active;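 also: plate controls were DMSO with enzyme for no effect and buffer wells lacking enzyme for full effect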
MG interference – counter-screen for Scp-1 inhibitors: colorimetric interference; AID 540313; 2,500 tested, under 10 active; shares compounds with Scp-1 inhibitor; Colorimetric interference counterscreen, malachite green absorbance 630 nm; apparent inhibition (interference), % at 20 µM;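 also: compounds added after enzyme reaction finished so only phosphate colour detection is probed; plate controls were DMSO wells with completed Scp-1 reaction for no effect and substrate wells lacking enzyme for full effect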
Scp-1 Tm shift – validation of human Scp-1 inhibitors by thermal shift binding; thermal shift relative to vanadate control, % at 40 µM; shares compounds with Scp-1 inhibitor; Recombinant SCP1, Sypro Orange thermal shift Tm; AID 540329; 25% of 1,500 active;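 active = substances whose mean melting-temperature shift, as a percentage of the reference inhibitor's shift, reaches about 5.3%, limit read from the data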;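 also: 0% = Tm of DMSO wells and 100% = Tm with sodium orthovanadate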
The depositor's hits bear a star; . = not tested or not shown; ! = not active in a repeat.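 The calls were made as follows, unless noted: active = inhibition of at least 30% at 20 µM; inactive = the rest.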

SMILES	DNMT1 block	Rpn11 block	Scp-1 inhibitor	STEP block	LMPTP block	SUMO1-SIM PPI	Scp1 confirm	MG interference	others
Cc1cc(Cl)c(S(=O)(=O)NC(C(=O)O)C(C)C)cc1OCC(=O)NC1CCCCC1 (stereo unspecified)	-3.4	0.0	54.5*	1.1	-1.9	2.5	43.4*	-15.3	Scp-1 Tm shift=0.1
CN(/N=C/c1cccnc1)c1cnn(-c2ccc(F)c(Cl)c2)c(=O)c1Cl	-1.2	3.6	75.0*	1.0	-0.2	-4.1	39.1*	-8.5	Scp-1 Tm shift=-19.7
CC(=O)c1ccc(NC(=O)CCS(=O)(=O)c2ccc3c(c2)n(C)c(=O)c(=O)n3C)cc1	23.6	-6.2	71.3*	0.9	0.3	19.3	30.6*	-9.5	Scp-1 Tm shift=-15.0
Cc1ccc(NC(=O)CN2CC(C)SC2=NC2CCCCC2)cc1 (stereo unspecified)	-3.0	-4.7	78.7*!	-2.6	0.0	-5.0	-18.8	-18.4
C[C@H]1COC2=C1C(=O)C(=O)c1c2ccc2c1CCCC2(C)C	27.6	-9.0	6.8	6.3	33.8	32.1	.	.
c1ccc2c(Cn3ccnc3)cccc2c1	1.4	0.5	-1.8	1.9	1.0	-1.2	.	.
c1ccc(CNc2nc(NCc3cccs3)nc3ccsc23)cc1	-2.6	-0.4	.	9.4	21.4	0.6	.	.
CC[C@H](C)NC(=O)c1ccc(Cn2c(=S)[nH]c3c([nH]c4ccc(OC)cc43)c2=O)cc1	43.6	-8.0	57.0*	2.5	-0.5	11.1	43.1*	-4.3	Scp-1 Tm shift=-17.0
CCc1c(C)nc2cc(-c3cccc(Br)c3)[nH]n2c1=O	1.9	16.2	93.2*	22.2	1.3	11.9	62.3*	-12.3	Scp-1 Tm shift=-4.0
O=[N+]([O-])c1ccc(/C=N/Nc2ncc(-c3ccccc3)cn2)cc1	29.7	3.2	67.5*	22.1	22.6	-6.4	28.1	-7.6
CC(C)CNC(=O)CN1c2cccc3cccc(c23)S1(=O)=O	-6.1	-2.9	-3.8	0.2	1.6	-9.3	.	.
CC1(C)Cc2nc3sc4c(=O)n(CC(N)=O)cnc4c3cc2CO1	-4.0	-1.3	-3.6	4.6	-1.0	-2.1	.	.
N#CCC(=O)Nc1ccc(C(=O)OCC(=O)N2CCN(C(=O)c3ccco3)CC2)cc1	-0.2	14.0	90.4*	-0.6	5.6	22.1	63.9*	0.9	Scp-1 Tm shift=-1.7
CN1CCN(c2ccc(Cl)cc2NS(=O)(=O)c2ccccc2Cl)CC1	2.5	8.1	-7.8	-2.9	-0.9	1.9	.	.
C[C@H](CO)N1C[C@H](C)[C@@H](CN(C)Cc2ccc(C(=O)O)cc2)Oc2c(NS(=O)(=O)c3cn(C)cn3)cccc2C1=O	6.4	-9.8	61.6*	-1.5	-1.9	3.4	4.8	-4.0
CC1CCN(CCOc2ccc(OCc3ccccc3)cc2)CC1	-0.7	7.1	-1.3	-1.9	-2.7	0.1	.	.
COc1ccc(-c2[nH][nH]c(=O)c2NC(=O)c2ccccn2)cc1	-13.1	-5.4	.	2.2	1.6	6.0	.	.
CC(C)(C)c1ccc(OCCNC(=S)Nc2ccccc2)cc1	-1.2	-2.1	56.5*	2.2	1.9	0.4	-16.9	-11.8
Cc1cc2c(NC(=O)Nc3ccc(F)cc3)cccc2nn1	-4.8	1.3	2.3	-2.7	-2.0	-22.6	.	.
c1ccc(-c2csc3ncnc(NCCCN4CCOCC4)c23)cc1	-2.7	6.7	-0.4	-0.6	-0.4	2.7	.	.
